Measured values reported in ChEMBL document CHEMBL3228038 (J Med Chem, 1979).
Active and inactive are the calls of the source. The calls are words filed in the database; no cut-off is given here.

Key:
Mus musculus [1] = assay: Toxicity in icv dosed Swiss Webster mouse assessed as decrease in locomotor activity; type: organism-based; conditions: in vivo, icv_or_intrathecal
Procedure, shortened: (§1)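 Male Swiss Webster mice, 20-25 g, observed after icv injection in 4 µL saline. Recorded: lethality and preceding tonic convulsions within 1.5 h, lethargy, startle reflex to hand clap, locomotor activity, and tail-flick latency.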

Mus musculus [2] = assay: Analgesic activity in Swiss Webster mouse at 4 nmol, icv after 10 to 120 mins by tail flick test; type: functional, organism-based
Procedure, shortened: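 Male Swiss Webster mice, 20-25 g. Compound given icv in 4 µL saline (working solution from ethanol/0.05 N HCl stock, evaporated under nitrogen). Agonist activity read by modified D'Amour-Smith tail-flick at intervals out to 2 h post-injection. Saline icv controls given in the same volume.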

Mus musculus [3] = assay: Toxicity in icv dosed Swiss Webster mouse assessed as suppression of startle reflex to loud and abrupt auditory stimulus; type: organism-based; conditions: in vivo, icv_or_intrathecal; procedure, shortened: as §1
Mus musculus [4] = assay: Inhibition of morphine-induced analgesia in Swiss Webster mouse assessed as change in morphine ED50 at 2.4 nmol, icv after 2 hrs by tail flick test; type: functional, organism-based
Mus musculus [5] = assay: Toxicity in icv dosed Swiss Webster mouse assessed as change in tail flick latency; type: organism-based; conditions: in vivo, icv_or_intrathecal; procedure, shortened: as §1
Mus musculus [6] = assay: Toxicity in Swiss Webster mouse assessed as lethargic behavior at 4 nmol, icv; type: organism-based; conditions: in vivo, icv_or_intrathecal; procedure, shortened: as §1
Mus musculus [7] = assay: Effect on development of dependence to morphine in Swiss Webster mouse assessed as increase in naloxone ED50 for eliciting withdrawal jumping at 0.24 nmol, icv after 72 hrs relative to control; type: functional, organism-based
Procedure, shortened: (§2)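 Male Swiss Webster mice, 20-25 g. Given icv injection (4 µL saline vehicle) immediately after sc implantation of a 50 mg morphine or placebo pellet. At 24 and 72 h, naloxone given sc (10 mL/kg saline) and ED50 taken for precipitated withdrawal jumping (Way method). Groups of 4-5 mice per ED50.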

Mus musculus [8] = assay: Effect on development of dependence to morphine in Swiss Webster mouse assessed as increase in naloxone ED50 for eliciting withdrawal jumping at 0.24 nmol, icv after 24 hrs relative to control; type: functional, organism-based; procedure, shortened: as §2
Mus musculus [9] = assay: Toxicity in Swiss Webster mouse assessed as lethality at 4.8 nmol, icv after 1.5 hrs; type: organism-based; conditions: in vivo, icv_or_intrathecal; procedure, shortened: as §1
Mus musculus [10] = assay: Toxicity in Swiss Webster mouse assessed as tonic convulsions at 4.8 nmol, icv; type: organism-based; conditions: in vivo, icv_or_intrathecal; procedure, shortened: as §1
Mus musculus [11] = assay: Toxicity in Swiss Webster mouse assessed as mortality at 2.4 nmol, icv; type: organism-based; conditions: in vivo, icv_or_intrathecal; procedure, shortened: as §1
Mus musculus [12] = assay: Toxicity in icv dosed Swiss Webster mouse assessed as lethargic behavior; type: organism-based; conditions: in vivo, icv_or_intrathecal; procedure, shortened: as §1

| Compound | Activity (Mus musculus [1]) | Activity (Mus musculus [2]) | Activity (Mus musculus [3]) | inhibition (Mus musculus [4]) | Activity (Mus musculus [5]) | Activity (Mus musculus [6]) | Activity (Mus musculus [7]) | Activity (Mus musculus [8]) | Activity (Mus musculus [9]) | Activity (Mus musculus [10]) | Activity (Mus musculus [11]) | Activity (Mus musculus [12]) |
| --- | --- | --- | --- | --- | --- | --- | --- | --- | --- | --- | --- | --- |
| O=C(O)CCCc1ccc(N(CCCl)CCCl)cc1 [CHLORAMBUCIL] | Toxic | inactive | Non-toxic | inactive | Non-toxic | Toxic |  |  |  |  |  |  |
| O=C1CC[C@@]2(O)[C@H]3Cc4ccc(O)c5c4[C@@]2(CCN3CC2CC2)[C@H]1O5 |  |  |  | inactive |  |  | inactive | inactive |  |  |  |  |
| Oc1ccc2c3c1O[C@H]1[C@H](N(CCCl)CCCl)CC[C@@]4(O)[C@@H](C2)N(CC2CC2)CC[C@]314 | Toxic |  | Non-toxic |  | Non-toxic |  |  |  | Toxic | Toxic | Toxic | Toxic |
